Measurements: ChEMBL document CHEMBL1135642, “Synthesis and biological evaluation of 7,8,9,10-tetrahydroimidazo[1,2-c]pyrido[3,4-e]pyrimdin-5(6H)-ones as functionally selective ligands of the benzodiazepine receptor site on the GABA(A) receptor” (J Med Chem, 2002)
Blank lines part the entries; values can stand above or below the compound they belong to.

Legend:
[1] = molecular target: T1, Gamma-aminobutyric acid receptor subunit alpha-2 (Homo sapiens, UniProt P47869); assay: Effective concentration against gamma-aminobutyric acid (GABA) A receptor, alpha 2; parameters: species or system Xenopus laevis
T1 sequence (P47869 whole entry): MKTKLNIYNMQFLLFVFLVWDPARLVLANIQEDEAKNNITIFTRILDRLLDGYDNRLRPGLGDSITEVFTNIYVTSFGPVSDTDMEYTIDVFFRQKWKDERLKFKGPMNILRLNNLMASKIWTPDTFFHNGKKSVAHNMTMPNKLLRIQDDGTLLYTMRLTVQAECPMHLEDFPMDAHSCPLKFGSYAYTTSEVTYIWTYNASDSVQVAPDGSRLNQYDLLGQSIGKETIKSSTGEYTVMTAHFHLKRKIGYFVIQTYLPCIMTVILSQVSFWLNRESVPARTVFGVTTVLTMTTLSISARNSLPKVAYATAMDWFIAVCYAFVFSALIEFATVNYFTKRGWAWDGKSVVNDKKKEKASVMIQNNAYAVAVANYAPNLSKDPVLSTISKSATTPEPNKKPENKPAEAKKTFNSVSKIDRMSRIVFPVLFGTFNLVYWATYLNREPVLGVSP
Method in brief: (§1)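 Xenopus laevis oocytes were injected with human cRNA for the α, β and γ subunits needed to express each receptor subtype (α1, α2, α3 or α5). Electrophysiological recording was used to read potentiation, and the effective concentration and maximal percent potentiation were derived from it.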

[2] = molecular target: T2, Gamma-aminobutyric acid receptor subunit alpha-1 (Homo sapiens, UniProt P14867); assay: Effective concentration against gamma-aminobutyric acid (GABA) A receptor, alpha 1; parameters: species or system Xenopus laevis; method in brief: as §1
T2 sequence (P14867 whole entry): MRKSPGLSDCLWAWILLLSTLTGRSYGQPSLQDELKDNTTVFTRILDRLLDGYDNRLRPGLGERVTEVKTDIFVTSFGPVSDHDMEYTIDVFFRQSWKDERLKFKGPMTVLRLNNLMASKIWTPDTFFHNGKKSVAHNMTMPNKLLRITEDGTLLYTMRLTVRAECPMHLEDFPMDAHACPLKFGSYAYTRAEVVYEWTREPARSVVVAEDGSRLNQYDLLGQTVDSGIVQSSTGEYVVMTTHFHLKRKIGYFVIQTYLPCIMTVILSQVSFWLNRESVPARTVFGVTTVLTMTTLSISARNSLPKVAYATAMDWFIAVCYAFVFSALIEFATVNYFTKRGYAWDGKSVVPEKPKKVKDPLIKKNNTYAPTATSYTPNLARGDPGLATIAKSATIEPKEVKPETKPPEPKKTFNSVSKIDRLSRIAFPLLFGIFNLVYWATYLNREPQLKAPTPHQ

[3] = molecular target: GABA-A receptor; anion channel; assay: Binding affinity was determined by displacement of [3H]flumazenil from rat cortex homogenates; format: functional
Method in brief: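 Displacement of [3H]flumazenil from rat cortex homogenates. Values are averages (±SD); some analogues were run once as a single set of triplicates. NA means an IC50 was not achieved at the highest dose tested.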

[4] = molecular target: T3, Gamma-aminobutyric acid receptor subunit alpha-5 (Homo sapiens, UniProt P31644); assay: Effective concentration against Gamma-aminobutyric acid A receptor, alpha 5; parameters: species or system Xenopus laevis; method in brief: as §1
T3 sequence (P31644 whole entry): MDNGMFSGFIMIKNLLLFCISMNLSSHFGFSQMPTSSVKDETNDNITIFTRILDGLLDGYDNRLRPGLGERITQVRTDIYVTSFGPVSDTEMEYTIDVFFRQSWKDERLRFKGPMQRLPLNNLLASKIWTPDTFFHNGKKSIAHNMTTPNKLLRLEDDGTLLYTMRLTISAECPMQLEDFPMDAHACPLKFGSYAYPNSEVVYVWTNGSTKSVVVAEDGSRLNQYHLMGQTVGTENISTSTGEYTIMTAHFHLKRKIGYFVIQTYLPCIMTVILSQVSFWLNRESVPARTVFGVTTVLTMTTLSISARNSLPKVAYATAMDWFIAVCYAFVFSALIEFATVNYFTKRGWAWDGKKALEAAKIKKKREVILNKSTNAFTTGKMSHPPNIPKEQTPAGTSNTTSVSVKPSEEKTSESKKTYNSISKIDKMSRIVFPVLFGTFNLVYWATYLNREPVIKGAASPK

[5] = molecular target: T4, Gamma-aminobutyric acid receptor subunit alpha-1 (Homo sapiens) (UniProt P14867); assay: Maximum percent potentiation against gamma-aminobutyric acid (GABA) A receptor, alpha 1; settings: Xenopus laevis; method in brief: as §1
T4 sequence (whole entry): T2 sequence (P14867 whole entry)

[6] = molecular target: T5, Gamma-aminobutyric acid receptor subunit alpha-2 (Homo sapiens) (UniProt P47869); assay: Maximum percent potentiation against gamma-aminobutyric acid (GABA) A receptor, alpha 2; settings: Xenopus laevis; method in brief: as §1
T5 sequence (whole entry): T1 sequence (P47869 whole entry)

[7] = molecular target: T6, Gamma-aminobutyric acid receptor subunit alpha-5 (Homo sapiens) (UniProt P31644); assay: Maximum percent potentiation against gamma-aminobutyric acid (GABA) A receptor, alpha 5; settings: Xenopus laevis; method in brief: as §1
T6 sequence (whole entry): T3 sequence (P31644 whole entry)

[8] = molecular target: T7, Gamma-aminobutyric acid receptor subunit alpha-3 (Homo sapiens) (UniProt P34903); assay: Maximum percent potentiation against gamma-aminobutyric acid (GABA) A receptor, alpha 3; settings: Xenopus laevis; method in brief: as §1
T7 sequence (whole entry): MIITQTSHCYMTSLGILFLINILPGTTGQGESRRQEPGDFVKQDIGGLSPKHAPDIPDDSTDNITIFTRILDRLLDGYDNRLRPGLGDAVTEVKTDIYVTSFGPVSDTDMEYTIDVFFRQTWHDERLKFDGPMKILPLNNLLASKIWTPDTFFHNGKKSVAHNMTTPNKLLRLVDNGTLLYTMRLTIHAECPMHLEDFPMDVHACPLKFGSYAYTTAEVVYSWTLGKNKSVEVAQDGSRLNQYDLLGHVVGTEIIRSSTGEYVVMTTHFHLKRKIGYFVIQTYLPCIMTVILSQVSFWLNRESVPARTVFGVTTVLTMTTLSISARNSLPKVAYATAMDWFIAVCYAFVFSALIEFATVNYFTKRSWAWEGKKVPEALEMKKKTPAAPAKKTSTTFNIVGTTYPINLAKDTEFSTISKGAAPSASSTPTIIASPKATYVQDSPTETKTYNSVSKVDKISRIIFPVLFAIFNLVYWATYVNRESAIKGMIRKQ

[9] = molecular target: T8, Gamma-aminobutyric acid receptor subunit alpha-3 (Homo sapiens, UniProt P34903); assay: Effective concentration against gamma-aminobutyric acid (GABA) A receptor, alpha 3; parameters: species or system Xenopus laevis; method in brief: as §1
T8 sequence (P34903 whole entry): T7 sequence (whole entry)

EC50 [1]: 184 nM
EC50 [2]: 17 nM
SMILES: O=c1[nH]c2c(c3nc(-c4ccccc4)cn13)CN(Cc1ccccc1)CC2

Ki [3]: 51 nM
SMILES: CC(C)N1CCc2nc(O)n3cc(-c4ccccc4F)nc3c2C1

Ki [3]: 14.9 nM
SMILES: CC(c1ccc(F)cc1)N1CCc2nc(O)n3cc(-c4ccccc4F)nc3c2C1 (centres undefined)

EC50 [1]: < 100 nM
Ki [3]: 39 nM
EC50 [2]: < 100 nM
EC50 [4]: 1000 nM
SMILES: O=C(OCc1ccccc1)N1CCc2[nH]c(=O)n3cc(-c4ccccc4F)nc3c2C1

Ki [3]: 123 nM
SMILES: O=C(c1ccncc1)N1CCc2nc(O)n3cc(-c4ccccc4F)nc3c2C1

Ki [3]: 72 nM
SMILES: Oc1nc2c(c3nc(-c4cc(F)cc(F)c4)cn13)CN(Cc1ccccc1)CC2

Ki [3]: 0.6 nM
SMILES: COc1ccc(-c2cn3c(O)nc4c(c3n2)CN(Cc2ccccc2)CC4)c(F)c1

Ki [3]: 2.9 nM
SMILES: CC(c1ccccc1)N1CCc2nc(O)n3cc(-c4ccccc4F)nc3c2C1 (centres undefined)

Ki [3]: 83 nM
SMILES: Oc1nc2c(c3nc(-c4ccccc4F)cn13)CN(CCc1ccccc1)CC2

Ki [3]: 121 nM
SMILES: Oc1nc2c(c3nc(-c4ccc(Cl)cc4)cn13)CN(Cc1ccccc1)CC2

Activity [5]: 123%
Activity [6]: 115%
SMILES: COc1cccc(-c2cn3c(O)nc4c(c3n2)CN(Cc2ccccc2)CC4)c1

Activity [5]: 5%
Activity [6]: 18%
Activity [7]: 0%
Activity [8]: 20%
SMILES: C=CCN1CCc2nc(O)n3cc(-c4ccccc4F)nc3c2C1

Activity [5]: 56%
Activity [6]: 76%
Activity [7]: 31%
Activity [8]: 120%
SMILES: Oc1nc2c(c3nc(-c4ccccc4F)cn13)CN(Cc1ccccc1)CC2

EC50 [1]: 268 nM
Ki [3]: 2.3 nM
EC50 [2]: 81 nM
SMILES: COc1cccc(-c2cn3c(=O)[nH]c4c(c3n2)CN(Cc2ccccc2)CC4)c1

Activity [5]: 40%
Activity [6]: 58%
Activity [7]: 44%
Activity [8]: 49%
SMILES: Oc1nc2c(c3nc(-c4ccccc4F)cn13)CN(Cc1c[nH]cn1)CC2

EC50 [1]: 459 nM
Ki [3]: 10.1 nM
EC50 [9]: 425 nM
EC50 [2]: 118 nM
EC50 [4]: 439 nM
SMILES: O=c1[nH]c2c(c3nc(-c4ccccc4F)cn13)CN(Cc1cnc[nH]1)CC2

EC50 [1]: 143 nM
Ki [3]: 2.6 nM
EC50 [2]: 28 nM
SMILES: COc1ccc(-c2cn3c(=O)[nH]c4c(c3n2)CN(Cc2ccccc2)CC4)cc1

Ki [3]: 8.3 nM
SMILES: CC(c1cccc(F)c1)N1CCc2nc(O)n3cc(-c4ccccc4F)nc3c2C1 (centres undefined)

Activity [5]: 12%
EC50 [1]: 110 nM
Activity [6]: 22%
Ki [3]: 216 nM
Activity [7]: 0%
EC50 [9]: 116 nM
EC50 [2]: 95 nM
Activity [8]: 9%
SMILES: CCC(=O)N1CCc2nc(O)n3cc(-c4ccccc4F)nc3c2C1

Ki [3]: 301 nM
SMILES: O=C(c1ccccc1)N1CCc2nc(O)n3cc(-c4ccccc4)nc3c2C1

Ki [3]: 73 nM
SMILES: O=C(c1ccccn1)N1CCc2nc(O)n3cc(-c4ccccc4F)nc3c2C1

Ki [3]: 261 nM
SMILES: CCCC(=O)N1CCc2nc(O)n3cc(-c4ccccc4F)nc3c2C1

Activity [5]: 0%
EC50 [1]: 84 nM
Activity [6]: 44%
Ki [3]: 133 nM
Activity [7]: 0%
EC50 [9]: 117 nM
Activity [8]: 35%
SMILES: Oc1nc2c(c3nc(-c4ccccc4F)cn13)CN(c1ncccn1)CC2

Ki [3]: 6.5 nM
SMILES: C[C@@H](c1ccccc1)N1CCc2nc(O)n3cc(-c4ccccc4F)nc3c2C1
